Laboratory results as given in ChEMBL document CHEMBL1255410, “Activity of the investigational fluoroquinolone finafloxacin against ciprofloxacin-sensitive and -resistant Acinetobacter baumannii isolates” (2010).
≈ marks a conversion by molar mass, not a printed value.

What was measured:
Format in all cases: functional
[1] = system: Acinetobacter baumannii; assay: Antimicrobial activity against Acinetobacter baumannii isolate 65 harboring GyrA Ser83-Leu and ParC Ser80-Leu mutation at pH 7.2
Procedure, shortened: (§1)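 Agar dilution MIC on Mueller-Hinton agar under standard conditions (pH 7.2). Antibiotic-containing plates were made the same day from freshly prepared medium. Agar pH was checked after solidifying. Both fluoroquinolones were tested simultaneously against A. baumannii isolates with characterized gyrA/parC genes. MICs are in μg/ml.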

[2] = system: Acinetobacter baumannii; assay: Antimicrobial activity against Acinetobacter baumannii isolate 54 harboring GyrA Ser83-Leu and ParC Ser80-Leu mutation at pH 7.2
Procedure, shortened: (§2)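 Agar dilution MIC on Mueller-Hinton agar. For the acidic condition, HCl was added to bring the agar to pH 5.8 before pouring the antibiotic plates, and the pH was checked after the agar set. The standard condition was pH 7.2. Both drugs' plates were made the same day from fresh medium, and MICs were read at the same time.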

[3] = system: Acinetobacter baumannii; assay: Antimicrobial activity against Acinetobacter baumannii isolate 28 harboring GyrA Ser83-Leu mutation at pH 7.2
Procedure, shortened: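 MIC by agar dilution on Mueller-Hinton agar under standard conditions (pH 7.2), against isolates with characterized gyrA/parC genes. Agar pH was checked after solidifying. Plates for both drugs were prepared the same day from freshly made media, and MICs were determined simultaneously with the pH 5.8 set.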

[4] = system: Acinetobacter baumannii; assay: Antimicrobial activity against Acinetobacter baumannii isolate 20 harboring GyrA Ser83-Leu mutation at pH 5.8
Procedure, shortened: (§3)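 MIC by agar dilution on Mueller-Hinton agar acidified to pH 5.8 with HCl before antibiotic-containing plates were poured. Agar pH was rechecked once the agar had solidified. Isolates had characterized gyrA/parC genes. Plates for both drugs were made the same day from fresh media, and MICs were read in parallel with the standard-pH set.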

[5] = system: Acinetobacter baumannii; assay: Antimicrobial activity against Acinetobacter baumannii isolate 13 at pH 5.8; procedure, shortened: as §3
[6] = system: Acinetobacter baumannii; assay: Antimicrobial activity against Acinetobacter baumannii isolate 34 harboring GyrA Ser83-Leu mutation at pH 5.8; procedure, shortened: as §2
[7] = system: Acinetobacter baumannii; assay: Antimicrobial activity against Acinetobacter baumannii isolate 22 harboring GyrA Ser83-Leu mutation at pH 5.8; procedure, shortened: as §3
[8] = system: Acinetobacter baumannii; assay: Antimicrobial activity against Acinetobacter baumannii isolate 63 harboring GyrA Ser83-Leu and ParC Glu84-Lys mutation at pH 7.2; procedure, shortened: as §1
[9] = system: Acinetobacter baumannii; assay: Antimicrobial activity against Acinetobacter baumannii isolate 55 harboring GyrA Ser83-Leu and ParC Ser80-Leu mutation at pH 7.2; procedure, shortened: as §1
[10] = system: Acinetobacter baumannii; assay: Antimicrobial activity against Acinetobacter baumannii isolate 45 harboring GyrA Ser83-Leu and ParC Ser80-Leu mutation at pH 7.2; procedure, shortened: as §2
[11] = system: Acinetobacter baumannii; assay: Antimicrobial activity against Acinetobacter baumannii isolate 47 harboring GyrA Ser83-Leu and ParC Ser80-Phe mutation at pH 7.2; procedure, shortened: as §2
[12] = system: Acinetobacter baumannii; assay: Antimicrobial activity against adeB overexpressing Acinetobacter baumannii isolate 68 harboring GyrA Ser83-Leu and ParC Ser80-Leu mutation at pH 7.2; procedure, shortened: as §1
[13] = system: Acinetobacter baumannii; assay: Antimicrobial activity against Acinetobacter baumannii isolate 46 harboring GyrA Ser83-Leu and ParC Ser80-Leu mutation at pH 7.2; procedure, shortened: as §2

Row | Compound | MIC [1] | MIC [2] | MIC [3] | MIC [4] | MIC [5] | MIC [6] | MIC [7] | MIC [8] | MIC [9] | MIC [10] | MIC [11] | MIC [12] | MIC [13]
1 | O=C(O)c1cn(C2CC2)c2cc(N3CCNCC3)c(F)cc2c1=O [CIPROFLOXACIN] | > 128 µg/mL | 128 µg/mL (≈ 386 µM) | 4 µg/mL (≈ 12.1 µM) | 4 µg/mL (≈ 12.1 µM) | 4 µg/mL (≈ 12.1 µM) | 128 µg/mL (≈ 386 µM) | 32 µg/mL (≈ 96.6 µM) | > 128 µg/mL | 128 µg/mL (≈ 386 µM) |  |  |  | 
2 | N#Cc1c(N2C[C@@H]3NCCO[C@H]3C2)c(F)cc2c(=O)c(C(=O)O)cn(C3CC3)c12 [FINAFLOXACIN] | 64 µg/mL (≈ 161 µM) | 32 µg/mL (≈ 80.3 µM) | 16 µg/mL (≈ 40.2 µM) | 0.06 µg/mL (≈ 0.151 µM) | 0.12 µg/mL (≈ 0.301 µM) | 2 µg/mL (≈ 5.02 µM) | 1 µg/mL (≈ 2.51 µM) | 64 µg/mL (≈ 161 µM) | 32 µg/mL (≈ 80.3 µM) | 16 µg/mL (≈ 40.2 µM) | 32 µg/mL (≈ 80.3 µM) | 64 µg/mL (≈ 161 µM) | 16 µg/mL (≈ 40.2 µM)
